Consider 3 compounds from ChEMBL document CHEMBL1275351, “Novel spirotetracyclic zwitterionic dual H(1)/5-HT(2A) receptor antagonists for the treatment of sleep disorders” (J Med Chem, 2010).

The target in series [1] is Histamine H1 receptor (Rattus norvegicus, UniProt P31390). Put plainly: Displacement of [3H]pyrilamine from histamine H1 receptor in Sprague-Dawley rat cortical membrane by liquid scintillation counting. In short, it runs like this:
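Cerebral cortex membranes from male Sprague-Dawley rats (200-250 g), 150 μg/well. Incubated with 0.6 nM [3H]pyrilamine in 50 mM HEPES, pH 7.4, for 2 h at room temperature. Filtered on PEI-soaked GF/B and counted by scintillation. Nonspecific binding with 10 μM cetirizine. Ki by Cheng-Prusoff; mean of two experiments in duplicate.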
(In a radioligand displacement assay an active substance lowers the binding of a labelled ligand.)

The next series has as its target Cytochrome P450 2C9 (Homo sapiens, UniProt P11712). Put plainly: Inhibition of human CYP2C9 transfected in bactosome expression system by spectrofluorimetry. It counts as ADME. The method, boiled down:
(§1)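 Recombinant human CYP Bactosomes (0.1 mg/mL) in 50 mM phosphate buffer, pH 7.4. Compound at 0.1-10 μM was preincubated with fluorogenic substrate for 10 min at 37 °C, and the reaction was started with an NADPH regenerating system. Metabolite fluorescence was followed for 10 min. Substrates: 1A2 ethoxyresorufin 0.5 μM; 2C9 FCA 50 μM; 2C19 BMC 10 μM; 2D6 MMC 10 μM; 3A4 DEF 1 μM or 7-BQ 25 μM. Run in triplicate.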

Series [2] has as its system Rattus norvegicus. Put plainly: Hypnotic activity in Sprague-Dawley rat assessed as rapid eye movement latency period at 1 mg/kg, po administered during active phase. It is filed as functional. In short, it runs like this: (§2)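 Male Sprague-Dawley rats (275-300 g) carried implanted telemetric EEG/EMG transmitters and were used 3 weeks after surgery. Oral dosing (2 mL/kg) was given 6 h after lights off (CT18) in a randomized crossover versus vehicle. Recording ran for 5 h in 10 s epochs scored by FFT. n = 8, mean ± SEM; one-way ANOVA with Dunnett's test.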

For series [3], the system named is Rattus norvegicus. Put plainly: Hypnotic activity in Sprague-Dawley rat assessed as total sleep time at 3 mg/kg, po administered during active phase. It counts as functional. The method, boiled down:
as §2

The target of series [4] is 5-hydroxytryptamine receptor 2B (Homo sapiens, UniProt P41595). Put plainly: Antagonist activity at human 5HT2B receptor expressed in human SH-SY5Y cells by FLIPR assay.
Series [5] relates to Rattus norvegicus. Put plainly: Hypnotic activity in Sprague-Dawley rat assessed as non-rapid eye movement latency period at 10 mg/kg, po administered during active phase. It is filed as functional. The method, boiled down:
as §2

The nature of series [6]: Fraction unbound in rat blood. It counts as ADME, tissue-based.
Series [7] concerns Rattus norvegicus. Put plainly: Hypnotic activity in Sprague-Dawley rat assessed as non-rapid eye movement sleep at 10 mg/kg, po administered during active phase. It is filed as functional. In short, it runs like this: as §2
The next series addresses T1, Cytochrome P450 1A2 (Homo sapiens, UniProt P05177).
T1 sequence (P05177 whole entry): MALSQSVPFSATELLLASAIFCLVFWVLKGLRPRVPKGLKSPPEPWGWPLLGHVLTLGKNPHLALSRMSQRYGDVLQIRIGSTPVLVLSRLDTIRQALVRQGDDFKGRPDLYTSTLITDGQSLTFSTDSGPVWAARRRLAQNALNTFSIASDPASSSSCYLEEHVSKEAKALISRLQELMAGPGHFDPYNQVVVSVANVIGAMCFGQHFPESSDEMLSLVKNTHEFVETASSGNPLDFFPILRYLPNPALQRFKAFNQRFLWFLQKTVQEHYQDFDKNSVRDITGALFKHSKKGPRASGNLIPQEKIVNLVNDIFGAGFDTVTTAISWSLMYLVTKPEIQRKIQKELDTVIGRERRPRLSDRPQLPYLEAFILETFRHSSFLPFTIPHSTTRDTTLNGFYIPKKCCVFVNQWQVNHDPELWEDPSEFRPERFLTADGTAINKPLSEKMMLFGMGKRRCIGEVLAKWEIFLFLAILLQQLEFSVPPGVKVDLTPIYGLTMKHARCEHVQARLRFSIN
Put plainly: Inhibition of human CYP1A2 transfected in bactosome expression system by spectrofluorimetry. It is filed as ADME. In short, it runs like this: as §1

The target in series [8] is Histamine H1 receptor (Homo sapiens, UniProt P35367). Put plainly: Antagonist activity against human histamine H1 receptor expressed in CHO cells by FLIPR assay. It counts as functional, cell-based.
Series [9] relates to Rattus norvegicus. The experiment in a line: Hypnotic activity in Sprague-Dawley rat assessed as non-rapid eye movement latency period at 3 mg/kg, po administered during active phase. It counts as functional. In short, it runs like this: as §2
For series [10], the system named is Rattus norvegicus. Put plainly: Hypnotic activity in Sprague-Dawley rat assessed as rapid eye movement latency period at 3 mg/kg, po administered during active phase. It is filed as functional. The method, boiled down:
as §2

The test system of series [11] is Rattus norvegicus. The experiment in a line: Hypnotic activity in Sprague-Dawley rat assessed as rapid eye movement latency period at 10 mg/kg, po administered during active phase. It is filed as functional. In short, it runs like this:
as §2

Series [12] addresses 5-hydroxytryptamine receptor 2A (Rattus norvegicus, UniProt P14842). Put plainly: Displacement of [3H]ketanserin from 5HT2A receptor in Sprague-Dawley rat cortical membrane by liquid scintillation counting. In short, it runs like this:
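Cerebral cortex membranes from male Sprague-Dawley rats (200-250 g), 50 μg/well. Incubated with 1 nM [3H]ketanserin in 50 mM Tris-HCl, 10 mM MgCl2, pH 7.4, for 1 h at 37 °C with shaking. Filtered on PEI-soaked GF/B and counted by scintillation. Nonspecific binding with 10 μM mianserin. Ki by Cheng-Prusoff; mean of two experiments in duplicate.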

The next series has as its target Cytochrome P450 2D6 (Homo sapiens, UniProt P10635). Put plainly: Inhibition of human CYP2D6 transfected in bactosome expression system by spectrofluorimetry. It counts as ADME. The method, boiled down: as §1
The subject of series [13] is Rattus norvegicus. The experiment in a line: Hypnotic activity in Sprague-Dawley rat assessed as rapid eye movement sleep at 1 mg/kg, po administered during active phase. It is filed as functional. In short, it runs like this:
as §2

Series [14] relates to Rattus norvegicus. The experiment in a line: Hypnotic activity in Sprague-Dawley rat assessed as non-rapid eye movement sleep at 1 mg/kg, po administered during active phase. It counts as functional. The method, boiled down: as §2
In series [15] the test system is Rattus norvegicus. The experiment in a line: Hypnotic activity in Sprague-Dawley rat assessed as non-rapid eye movement latency period at 1 mg/kg, po administered during active phase. It is filed as functional. In short, it runs like this:
as §2

Series [16] deals with Rattus norvegicus. The experiment in a line: Hypnotic activity in Sprague-Dawley rat assessed as rapid eye movement sleep at 3 mg/kg, po administered during active phase. It counts as functional. The method, boiled down:
as §2

The test system of series [17] is Rattus norvegicus. Put plainly: Hypnotic activity in Sprague-Dawley rat assessed as rapid eye movement sleep at 10 mg/kg, po administered during active phase. It is filed as functional. In short, it runs like this:
as §2

Series [18] addresses T2, 5-hydroxytryptamine receptor 2C (Homo sapiens, UniProt P28335).
T2 sequence (P28335 whole entry): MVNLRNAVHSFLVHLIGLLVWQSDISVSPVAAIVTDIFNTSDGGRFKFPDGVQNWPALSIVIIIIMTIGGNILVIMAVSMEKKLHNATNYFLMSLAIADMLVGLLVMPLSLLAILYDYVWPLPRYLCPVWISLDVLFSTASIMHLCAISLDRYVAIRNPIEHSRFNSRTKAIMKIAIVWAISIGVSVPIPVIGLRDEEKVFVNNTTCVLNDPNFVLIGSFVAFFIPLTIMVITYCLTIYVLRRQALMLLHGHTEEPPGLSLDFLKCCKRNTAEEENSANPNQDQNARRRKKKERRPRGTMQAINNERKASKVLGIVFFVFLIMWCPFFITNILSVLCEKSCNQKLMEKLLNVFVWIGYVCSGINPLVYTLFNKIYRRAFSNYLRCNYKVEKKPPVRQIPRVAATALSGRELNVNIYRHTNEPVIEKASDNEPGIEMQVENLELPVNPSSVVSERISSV
Put plainly: Antagonist activity at human 5HT2C receptor expressed in human SH-SY5Y cells by FLIPR assay. It counts as functional, cell-based.

The target of series [19] is 5-hydroxytryptamine receptor 2A (Homo sapiens, UniProt P28223). The experiment in a line: Antagonist activity at human 5HT2A receptor expressed in HEK cells assessed as inhibition of intracellular calcium accumulation by aequorin assay. It counts as functional, cell-based, HEK293. A general note: Calcium flux is commonly read through the fluorescence of an indicator in the cells.
5-hydroxytryptamine receptor 2A (Homo sapiens, UniProt P28223), sequence (P28223 whole entry): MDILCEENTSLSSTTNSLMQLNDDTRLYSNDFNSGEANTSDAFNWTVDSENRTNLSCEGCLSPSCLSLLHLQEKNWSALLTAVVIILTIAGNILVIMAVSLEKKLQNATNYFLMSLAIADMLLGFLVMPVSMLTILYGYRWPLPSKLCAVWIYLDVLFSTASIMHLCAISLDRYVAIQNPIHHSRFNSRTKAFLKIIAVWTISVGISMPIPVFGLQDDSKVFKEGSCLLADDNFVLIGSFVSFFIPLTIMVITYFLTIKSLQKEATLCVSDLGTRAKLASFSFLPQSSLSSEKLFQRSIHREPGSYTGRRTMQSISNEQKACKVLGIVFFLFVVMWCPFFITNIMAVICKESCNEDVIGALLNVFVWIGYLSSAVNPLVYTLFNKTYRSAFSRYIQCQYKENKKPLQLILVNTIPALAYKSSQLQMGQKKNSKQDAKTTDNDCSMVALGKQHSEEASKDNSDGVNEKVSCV

Histamine H1 receptor (Homo sapiens, UniProt P35367), sequence (P35367 whole entry): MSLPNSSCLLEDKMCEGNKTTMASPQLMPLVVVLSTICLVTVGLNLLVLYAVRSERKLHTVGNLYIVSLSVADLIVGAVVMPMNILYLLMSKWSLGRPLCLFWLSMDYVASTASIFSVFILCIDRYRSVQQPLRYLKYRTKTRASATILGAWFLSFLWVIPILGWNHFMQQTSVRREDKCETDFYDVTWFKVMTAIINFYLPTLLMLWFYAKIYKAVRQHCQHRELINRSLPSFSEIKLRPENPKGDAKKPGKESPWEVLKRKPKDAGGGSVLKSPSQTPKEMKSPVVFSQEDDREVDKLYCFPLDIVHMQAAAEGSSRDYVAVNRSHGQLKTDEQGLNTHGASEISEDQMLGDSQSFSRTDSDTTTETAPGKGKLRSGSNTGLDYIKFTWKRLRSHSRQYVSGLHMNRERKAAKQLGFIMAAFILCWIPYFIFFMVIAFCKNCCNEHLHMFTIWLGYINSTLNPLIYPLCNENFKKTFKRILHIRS
5-hydroxytryptamine receptor 2A (Rattus norvegicus, UniProt P14842), sequence (P14842 whole entry): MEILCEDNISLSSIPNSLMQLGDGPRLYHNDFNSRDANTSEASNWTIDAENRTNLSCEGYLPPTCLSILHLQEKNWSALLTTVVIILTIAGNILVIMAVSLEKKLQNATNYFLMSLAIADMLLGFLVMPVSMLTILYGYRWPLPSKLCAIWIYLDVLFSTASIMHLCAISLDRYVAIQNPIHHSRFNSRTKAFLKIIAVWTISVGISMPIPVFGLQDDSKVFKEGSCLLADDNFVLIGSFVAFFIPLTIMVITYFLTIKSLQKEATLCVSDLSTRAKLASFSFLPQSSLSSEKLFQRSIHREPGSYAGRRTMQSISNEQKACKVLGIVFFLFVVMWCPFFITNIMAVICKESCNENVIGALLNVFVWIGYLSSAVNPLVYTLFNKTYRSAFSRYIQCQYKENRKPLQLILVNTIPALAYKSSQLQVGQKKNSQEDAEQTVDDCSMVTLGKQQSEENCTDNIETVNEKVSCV
Cytochrome P450 2C9, sequence (P11712 whole entry): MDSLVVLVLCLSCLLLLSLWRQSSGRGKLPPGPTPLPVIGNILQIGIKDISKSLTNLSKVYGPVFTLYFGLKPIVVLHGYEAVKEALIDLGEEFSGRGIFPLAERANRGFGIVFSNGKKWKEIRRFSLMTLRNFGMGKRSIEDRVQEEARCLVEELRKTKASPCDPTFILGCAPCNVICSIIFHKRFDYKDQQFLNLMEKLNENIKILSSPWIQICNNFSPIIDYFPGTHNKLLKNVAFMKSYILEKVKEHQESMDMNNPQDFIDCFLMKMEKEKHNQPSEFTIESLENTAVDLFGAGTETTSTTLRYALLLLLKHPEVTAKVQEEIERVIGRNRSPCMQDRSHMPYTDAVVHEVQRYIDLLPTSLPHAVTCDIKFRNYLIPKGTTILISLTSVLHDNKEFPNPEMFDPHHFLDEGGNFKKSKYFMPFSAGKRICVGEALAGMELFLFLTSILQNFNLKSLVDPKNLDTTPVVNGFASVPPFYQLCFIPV
Histamine H1 receptor (Rattus norvegicus, UniProt P31390), sequence (P31390 whole entry): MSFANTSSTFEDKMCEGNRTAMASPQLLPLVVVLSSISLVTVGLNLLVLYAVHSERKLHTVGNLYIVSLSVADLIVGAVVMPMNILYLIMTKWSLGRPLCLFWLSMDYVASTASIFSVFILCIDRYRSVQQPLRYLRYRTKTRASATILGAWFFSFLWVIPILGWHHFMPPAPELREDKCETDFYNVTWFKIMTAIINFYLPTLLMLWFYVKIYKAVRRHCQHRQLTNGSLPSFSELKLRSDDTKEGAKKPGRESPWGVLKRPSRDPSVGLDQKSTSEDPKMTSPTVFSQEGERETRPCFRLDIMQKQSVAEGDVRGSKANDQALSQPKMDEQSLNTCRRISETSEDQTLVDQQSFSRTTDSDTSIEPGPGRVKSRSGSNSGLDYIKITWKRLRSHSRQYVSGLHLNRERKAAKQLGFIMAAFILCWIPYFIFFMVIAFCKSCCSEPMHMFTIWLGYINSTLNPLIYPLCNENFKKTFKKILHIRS
5-hydroxytryptamine receptor 2B, sequence (P41595 whole entry): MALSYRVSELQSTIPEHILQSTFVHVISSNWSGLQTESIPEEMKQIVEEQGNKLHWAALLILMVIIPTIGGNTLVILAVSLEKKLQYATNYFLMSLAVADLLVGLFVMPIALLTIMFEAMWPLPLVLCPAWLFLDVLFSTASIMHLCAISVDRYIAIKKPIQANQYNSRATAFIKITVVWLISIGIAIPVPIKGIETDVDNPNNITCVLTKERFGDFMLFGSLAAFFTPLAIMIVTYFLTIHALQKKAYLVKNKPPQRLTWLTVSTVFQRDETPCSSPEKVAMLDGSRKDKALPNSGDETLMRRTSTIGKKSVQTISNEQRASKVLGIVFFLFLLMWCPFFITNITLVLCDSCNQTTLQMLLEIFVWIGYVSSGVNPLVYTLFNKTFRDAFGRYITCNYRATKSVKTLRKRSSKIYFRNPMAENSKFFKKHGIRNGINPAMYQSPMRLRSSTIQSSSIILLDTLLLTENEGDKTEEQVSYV
Cytochrome P450 2D6, sequence (P10635 whole entry): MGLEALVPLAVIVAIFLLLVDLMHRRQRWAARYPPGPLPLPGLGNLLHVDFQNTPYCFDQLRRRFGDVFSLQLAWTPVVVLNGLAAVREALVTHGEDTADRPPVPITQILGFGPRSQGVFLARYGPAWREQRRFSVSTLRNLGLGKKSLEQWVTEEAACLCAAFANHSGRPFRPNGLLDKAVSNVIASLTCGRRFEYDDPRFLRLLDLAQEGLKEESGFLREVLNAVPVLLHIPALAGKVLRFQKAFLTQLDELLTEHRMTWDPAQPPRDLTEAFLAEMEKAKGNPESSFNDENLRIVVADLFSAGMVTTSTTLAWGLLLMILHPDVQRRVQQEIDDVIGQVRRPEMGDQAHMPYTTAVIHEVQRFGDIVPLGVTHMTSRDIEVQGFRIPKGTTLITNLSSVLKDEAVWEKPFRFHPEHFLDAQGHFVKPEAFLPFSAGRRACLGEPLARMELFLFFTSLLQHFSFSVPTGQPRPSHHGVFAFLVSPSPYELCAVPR

Broadly, the Ki is a measure of affinity in units of concentration, obtained from inhibition or displacement. The IC50 is the concentration at which inhibition is half-maximal. Low values mean higher potency, high ones lower potency. The term fraction unbound denotes the share of the substance not bound to proteins or other matrix. A higher fraction unbound goes with much free substance. Turning to `O=C(O)C1CCN(C2CC[C@]3(Cc4ccccc4Cc4ccccc43)C2)CC1` (stereo partly specified), the inhibitory constant (Ki) is 0.00468 µM at Histamine H1 receptor [1]; 0.158 µM in series [4]; 0.0501 µM on Histamine H1 receptor [8]; 0.0339 µM in series [12]; 0.0631 µM in series [18]; 0.0794 µM in series [19]. Also, the IC50 against Cytochrome P450 2C9, on Cytochrome P450 1A2 and on Cytochrome P450 2D6 was over 10 µM in each case. For the same compound, the Time in the series with Rattus norvegicus [2] came to 83.6 min; with Rattus norvegicus [3] it was 105.2 min; in the series on Rattus norvegicus [5], 34.6 min; in the series with Rattus norvegicus [7], 104 min; in the series with Rattus norvegicus [9] it was 51.4 min; with Rattus norvegicus [10] it was 77.9 min. Further, the Time in the series with Rattus norvegicus [11] was found to be 83.8 min; with Rattus norvegicus [13], 9.7 min; in the series on Rattus norvegicus [14], 84.7 min; in the series on Rattus norvegicus [15] it was 69.8 min; in the series with Rattus norvegicus [16] it was 11 min; in the series with Rattus norvegicus [17], 12.6 min. The fraction unbound in [6] was determined as 0.182.
With `O=C(O)C1CN(C2CC[C@]3(Cc4ccccc4Cc4ccccc43)C2)C1` (stereo partly specified), the Ki on Histamine H1 receptor [1] was 0.00562 µM; in [4], 0.0794 µM; on Histamine H1 receptor [8] it was 0.00631 µM; in series [12] it was 0.0331 µM; in series [18] it was 0.00631 µM; in series [19] it was 0.0158 µM. The concentration for half-maximal inhibition (IC50) against Cytochrome P450 2C9, on Cytochrome P450 1A2 and on Cytochrome P450 2D6 was over 10 µM throughout. Further, the Time in the series with Rattus norvegicus [2] turned out to be 77.8 min; in the series on Rattus norvegicus [3] it was 134.7 min; with Rattus norvegicus [5], 33.5 min; in the series on Rattus norvegicus [7], 130.5 min; in the series with Rattus norvegicus [9] it was 51.6 min; in the series on Rattus norvegicus [10], 81.6 min. Besides, the Time was determined as 64.5 min in the series on Rattus norvegicus [11]; 10.7 min with Rattus norvegicus [13]; 87.4 min with Rattus norvegicus [14]; 58.1 min in the series on Rattus norvegicus [15]; 16.1 min in the series on Rattus norvegicus [16]; 14.6 min in the series with Rattus norvegicus [17]. The compound further registered a fraction unbound in series [6] of 0.12.
`O=C(O)C1CN(C2CCC3(Cc4ccccc4Oc4ccccc43)C2)C1` (stereo unspecified): the Ki is 0.0141 µM on Histamine H1 receptor [1]; 0.794 µM in series [4]; 0.0501 µM at Histamine H1 receptor [8]; 0.0339 µM in series [12]; 0.0316 µM in [18]; 0.0316 µM in series [19]. Further, the concentration for half-maximal inhibition (IC50) at Cytochrome P450 2C9, at Cytochrome P450 1A2 and against Cytochrome P450 2D6 was over 10 µM each time. Further, the Time in the series on Rattus norvegicus [2] amounted to 67 min; in the series on Rattus norvegicus [3], 138.3 min; with Rattus norvegicus [5], 31.5 min; with Rattus norvegicus [7], 139.5 min; in the series on Rattus norvegicus [9], 37.9 min; in the series on Rattus norvegicus [10], 77.7 min. Besides, the Time in the series with Rattus norvegicus [11] was determined as 63.4 min; in the series on Rattus norvegicus [13], 13.3 min; in the series with Rattus norvegicus [14], 107.3 min; in the series on Rattus norvegicus [15] it was 37.8 min; with Rattus norvegicus [16], 15.1 min; in the series with Rattus norvegicus [17], 16.2 min. The compound further registered a fraction unbound in series [6] of 0.171.
